Experimental data published in ChEMBL document CHEMBL4837203, “Innovative C2-symmetric testosterone and androstenedione dimers: Design, synthesis, biological evaluation on prostate cancer cell lines and binding study to recombinant CYP3A4” (Eur J Med Chem, 2021).

Tests used:
DU-145 = assay: Antiproliferative activity against androgen-insensitive human DU-145 cells assessed as inhibition of cell growth incubated for 48 hrs by MTT assay; type: functional, cell-based; conditions: DU-145, 48 h
PC-3 = assay: Antiproliferative activity against androgen-insensitive human PC-3 cells assessed as inhibition of cell growth incubated for 48 hrs by MTT assay; type: functional, cell-based; conditions: PC-3, 48 h
Summary of the method: (§1)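 MTT assay. Cells were seeded at 8 × 10^3/well and left overnight, then grown 48 h in fresh medium with a range of compound concentrations. They were stained with 0.5 mg/mL MTT for 3 h, solubilised in 10% Triton X-100 in acidic isopropanol (0.1 N HCl), and read at 590 nm. Growth inhibition was calculated against control plates fixed on the treatment day. LNCaP and PC3 were kept in RPMI with 10% calf serum. Three replicate wells per condition, three independent repeats.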

LNCaP [1] = assay: Antiproliferative activity against androgen-sensitive human LNCaP cells assessed as inhibition of cell growth incubated for 48 hrs by MTT assay; type: functional, cell-based; summary of the method: as §1
LNCaP [2] = assay: Antiproliferative activity against androgen-sensitive human LNCaP cells assessed as inhibition of testosterone-induced cell growth at 0.25 uM incubated for 48 hrs by MTT assay; type: functional; set-up: scale not given: the % may be the effect or the level left
Summary of the method: (§2)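 Androgen-stimulated proliferation in LNCaP: cells seeded at 8 × 10^3/well in RPMI with 10% FBS and grown 48 h. Then exposed 48 h to 0.1 nM testosterone alone or combined with test agent at 0.125–1 μM. Vehicle control was 0.1% DMSO. Read-out was MTT (3 h, 37 °C) at OD 590 nm, as fold induction versus vehicle. Triplicate wells ×3 repeats.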

LNCaP [3] = assay: Antiproliferative activity against androgen-sensitive human LNCaP cells assessed as inhibition of DHT-induced cell growth at 1 uM incubated for 48 hrs by MTT assay relative to non-stimulation; type: functional; set-up: scale not given: the % may be the effect or the level left
Summary of the method: (§3)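 LNCaP cells seeded at 8 × 10^3/well in RPMI with 10% FBS and grown 48 h. Then treated with 0.1 nM DHT alone or with test agent at 0.125, 0.25, 0.5 or 1 μM for 48 h. Control was 0.1% DMSO. MTT for 3 h at 37 °C, OD read at 590 nm. Growth expressed as fold of DMSO control. Triplicate wells, three independent repeats.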

LNCaP [4] = assay: Antiproliferative activity against androgen-sensitive human LNCaP cells assessed as inhibition of DHT-induced cell growth at 0.125 uM incubated for 48 hrs by MTT assay; type: functional; set-up: scale not given: the % may be the effect or the level left; summary of the method: as §3
Cytochrome P450 3A4 [5] = molecular target: T1, Cytochrome P450 3A4 (Homo sapiens, UniProt P08684); assay: Inhibition of human CYP3A4 assessed as dissociation constant; type: ADME
T1 sequence (P08684 whole entry): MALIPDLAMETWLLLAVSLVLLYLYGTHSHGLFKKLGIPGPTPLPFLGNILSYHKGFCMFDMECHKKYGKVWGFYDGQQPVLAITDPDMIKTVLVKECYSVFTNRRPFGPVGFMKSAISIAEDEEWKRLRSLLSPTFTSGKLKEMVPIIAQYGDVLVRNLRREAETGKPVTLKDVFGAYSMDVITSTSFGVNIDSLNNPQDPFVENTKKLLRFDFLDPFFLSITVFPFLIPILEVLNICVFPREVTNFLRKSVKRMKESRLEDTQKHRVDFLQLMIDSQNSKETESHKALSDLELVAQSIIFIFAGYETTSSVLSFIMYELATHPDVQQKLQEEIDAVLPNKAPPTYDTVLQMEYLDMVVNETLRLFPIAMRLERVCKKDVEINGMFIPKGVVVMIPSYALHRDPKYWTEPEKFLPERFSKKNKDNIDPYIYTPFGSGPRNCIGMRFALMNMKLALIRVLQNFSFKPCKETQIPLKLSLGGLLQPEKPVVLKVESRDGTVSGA
Summary of the method: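 Spectral titration of 2 μM codon-optimized full-length human CYP3A4 in 0.1 M phosphate pH 7.4 with 20% glycerol and 1 mM DTT, at ambient temperature. Ligand was added from DMSO in small aliquots, keeping final solvent below 2%. Absorbance difference spectra were recorded, and Kd was taken from hyperbolic or quadratic fits to the titration plots.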

LNCaP [6] = assay: Antiproliferative activity against androgen-sensitive human LNCaP cells assessed as inhibition of testosterone-induced cell growth at 0.5 uM incubated for 48 hrs by MTT assay relative to non-stimulation; type: functional; set-up: scale not given: the % may be the effect or the level left; summary of the method: as §2
LNCaP [7] = assay: Antiproliferative activity against androgen-sensitive human LNCaP cells assessed as inhibition of DHT-induced cell growth at 0.25 uM incubated for 48 hrs by MTT assay relative to non-stimulation; type: functional; set-up: scale not given: the % may be the effect or the level left
Summary of the method: (§4)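 LNCaP cells were seeded at 8 × 10^3/well in medium with 10% FBS and grown 48 h. They were then exposed for 48 h to 0.1 nM testosterone or DHT, alone or with compound at 0.125, 0.25, 0.5 or 1 μM. Vehicle control was 0.1% DMSO. Read-out was MTT for 3 h at 37 °C, then OD 590 nm, given as fold proliferation versus vehicle. Triplicate wells, three independent repeats; SEM, n = 3.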

LNCaP [8] = assay: Antiproliferative activity against androgen-sensitive human LNCaP cells assessed as inhibition of DHT-induced cell growth at 0.5 uM incubated for 48 hrs by MTT assay relative to non-stimulation; type: functional; set-up: scale not given: the % may be the effect or the level left; summary of the method: as §3
LNCaP [9] = assay: Antiproliferative activity against androgen-sensitive human LNCaP cells assessed as inhibition of testosterone-induced cell growth at 0.125 uM incubated for 48 hrs by MTT assay relative to non-stimulation; type: functional; set-up: scale not given: the % may be the effect or the level left; summary of the method: as §2
LNCaP [10] = assay: Antiproliferative activity against androgen-sensitive human LNCaP cells assessed as inhibition of DHT-induced cell growth at 0.125 uM incubated for 48 hrs by MTT assay relative to non-stimulation; type: functional; set-up: scale not given: the % may be the effect or the level left; summary of the method: as §3
Cytochrome P450 3A4 [11] = molecular target: T1, Cytochrome P450 3A4; assay: Inhibition of recombinant human CYP3A4 using BFC as substrate; type: ADME
Summary of the method: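 Codon-optimized full-length recombinant human CYP3A4 in a soluble reconstituted system. Activity measured was debenzylation of 7-benzyloxy-4-(trifluoromethyl)coumarin; IC50 values were determined.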

LNCaP [12] = assay: Antiproliferative activity against androgen-sensitive human LNCaP cells assessed as inhibition of testosterone-induced cell growth at 1 uM incubated for 48 hrs by MTT assay relative to non-stimulation; type: functional; set-up: scale not given: the % may be the effect or the level left; summary of the method: as §4

SMILES: C[C@]12CC[C@H]3[C@@H](C([C@H]4C=CC[C@H]5C(=O)OC(=O)[C@@H]45)CC4=CC(=O)CC[C@@]43C)[C@@H]1CC[C@@H]2O (some centres not stated)
- IC50 (DU-145): 86.5 µM
- IC50 (PC-3): 62.5 µM
- IC50 (LNCaP [1]): 131 µM

SMILES: C=C/C=C/[C@@H]1CC2=CC(=O)CC[C@]2(C)[C@H]2CC[C@]3(C)C(=O)CC[C@H]3[C@H]12
- IC50 (DU-145): 21.3 µM
- IC50 (PC-3): 51.7 µM
- IC50 (LNCaP [1]): 33.5 µM

SMILES: C[C@]12CC[C@H]3[C@@H]([C@H](/C=C/C=C/C=C/[C@@H]4CC5=CC(=O)CC[C@]5(C)[C@H]5CC[C@]6(C)[C@@H](O)CC[C@H]6[C@H]45)CC4=CC(=O)CC[C@@]43C)[C@@H]1CC[C@@H]2O
- Activity (LNCaP [2]): 86%
- Activity (LNCaP [3]): 100%
- Activity (LNCaP [4]): 45%
- Kd (Cytochrome P450 3A4 [5]): 5.5 µM
- Activity (LNCaP [6]): 100%
- Activity (LNCaP [7]): 83%
- IC50 (DU-145): 14.4 µM
- IC50 (PC-3): 13.6 µM
- Activity (LNCaP [8]): 83%
- IC50 (LNCaP [1]): 12 µM
- Activity (LNCaP [9]): 45%
- Activity (LNCaP [10]): 76%
- IC50 (Cytochrome P450 3A4 [11]): 1.2 µM
- Activity (LNCaP [12]): 98%

SMILES: C[C@]12CC[C@H]3[C@@H]([C@H](C/C=C/C[C@@H]4CC5=CC(=O)CC[C@]5(C)[C@H]5CC[C@]6(C)[C@@H](O)CC[C@H]6[C@H]45)CC4=CC(=O)CC[C@@]43C)[C@@H]1CC[C@@H]2O
- Kd (Cytochrome P450 3A4 [5]): 7.1 µM
- IC50 (Cytochrome P450 3A4 [11]): 6.5 µM

SMILES: C[C@]12CC[C@H]3[C@@H]([C@H](C/C=C\C[C@@H]4CC5=CC(=O)CC[C@]5(C)[C@H]5CC[C@]6(C)[C@@H](O)CC[C@H]6[C@H]45)CC4=CC(=O)CC[C@@]43C)[C@@H]1CC[C@@H]2O
- Kd (Cytochrome P450 3A4 [5]): 0.37 µM
- IC50 (Cytochrome P450 3A4 [11]): 0.8 µM

SMILES: C[C@]12CC[C@H]3[C@@H]([C@H](/C=C/C=C/C=C/[C@@H]4CC5=CC(=O)CC[C@]5(C)[C@H]5CC[C@]6(C)[C@H](O)CC[C@H]6[C@H]45)CC4=CC(=O)CC[C@@]43C)[C@@H]1CC[C@H]2O
- Activity (LNCaP [2]): 100%
- Activity (LNCaP [3]): 100%
- Activity (LNCaP [4]): 45%
- Kd (Cytochrome P450 3A4 [5]): 1.6 µM
- Activity (LNCaP [6]): 112%
- Activity (LNCaP [7]): 84%
- IC50 (DU-145): 21.4 µM
- IC50 (PC-3): 44.5 µM
- Activity (LNCaP [8]): 86%
- IC50 (LNCaP [1]): 37.1 µM
- Activity (LNCaP [9]): 82%
- Activity (LNCaP [10]): 54%
- IC50 (Cytochrome P450 3A4 [11]): 22 µM
- Activity (LNCaP [12]): 84%

SMILES: C=C/C=C/[C@@H]1CC2=CC(=O)CC[C@]2(C)[C@H]2CC[C@]3(C)[C@@H](O)CC[C@H]3[C@H]12
- IC50 (DU-145): 29 µM
- IC50 (PC-3): 34.1 µM
- IC50 (LNCaP [1]): 28.8 µM

SMILES: C[C@]12CCC(=O)C=C1C[C@@H](/C=C/C=C/C=C/[C@@H]1CC3=CC(=O)CC[C@]3(C)[C@H]3CC[C@]4(C)C(=O)CC[C@H]4[C@H]13)[C@@H]1[C@@H]2CC[C@]2(C)C(=O)CC[C@@H]12
- Kd (Cytochrome P450 3A4 [5]): 1.4 µM
- IC50 (DU-145): 53.6 µM
- IC50 (PC-3): 29 µM
- IC50 (LNCaP [1]): 72.7 µM
- IC50 (Cytochrome P450 3A4 [11]): 3.6 µM

SMILES: C=C/C=C/[C@@H]1CC2=CC(=O)CC[C@]2(C)[C@H]2CC[C@]3(C)[C@H](O)CC[C@H]3[C@H]12
- IC50 (DU-145): 23.8 µM
- IC50 (PC-3): 31.5 µM
- IC50 (LNCaP [1]): 16.6 µM

SMILES: CC(=O)O[C@]1(C(C)=O)CC[C@H]2[C@@H]3C=C(Cl)C4=CC(=O)[C@@H]5C[C@@H]5[C@]4(C)[C@H]3CC[C@@]21C [CYPROTERONE ACETATE]
- IC50 (DU-145): 50.7 µM
- IC50 (PC-3): 56.9 µM
- IC50 (LNCaP [1]): 59.6 µM
